# From paper PMC2788151 (Journal of immunology (Baltimore, Md. : 1950), 2009)
# Non-standard residues stand in square brackets, D forms with d. Residues, ends and D or L forms follow the SMILES beside them. No end group written: not given here. *: point of attachment. Biotin = O=C1N[C@H]2[C@H](CS[C@H]2CCCCC(=O)*)N1; pY = N[C@@H](Cc1ccc(OP(=O)(O)O)cc1)C(=O)O
# Legend:
# [1] = molecular target: CD200R pY1 peptide (human); assay: SPR
# [2] = molecular target: CD200R pY1,2 peptide (human); assay: SPR
# Chain of CD200R pY1,2 peptide (human) (Q8TD46 309-329): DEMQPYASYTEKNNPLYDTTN
# [3] = molecular target: CD200R pY1,3 peptide (human); assay: SPR
# [4] = molecular target: CD200R pY3 peptide (human); assay: SPR
# [5] = molecular target: T1, Recombinant human Dok1 PTB domain (amino acids 140–268) (Homo sapiens, UniProt Q99704); type: binding
# T1 sequence (Q99704 140-268): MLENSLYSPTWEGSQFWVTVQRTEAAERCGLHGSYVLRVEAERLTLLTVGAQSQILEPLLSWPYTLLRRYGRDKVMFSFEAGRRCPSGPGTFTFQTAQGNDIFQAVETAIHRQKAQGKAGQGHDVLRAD
# How it was run: (§1)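 On a BIAcore 3000, ~4000 RU streptavidin was amine-coupled to CM5 chips at 25°C, then 50–150 RU biotinylated human phosphotyrosine peptides (CD200R tail, singly or doubly phosphorylated) were captured. Increasing concentrations of monomeric recombinant soluble PTB domain were passed over at 37°C to reach equilibrium binding. Signal from non-phosphorylated-peptide or streptavidin-only flow cells was subtracted, and the data were fitted to hyperbolas.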
# [6] = molecular target: T2, Recombinant human Dok2 PTB domain (amino acids 133–259) (Homo sapiens, UniProt O60496); type: binding
# T2 sequence (O60496 133-259): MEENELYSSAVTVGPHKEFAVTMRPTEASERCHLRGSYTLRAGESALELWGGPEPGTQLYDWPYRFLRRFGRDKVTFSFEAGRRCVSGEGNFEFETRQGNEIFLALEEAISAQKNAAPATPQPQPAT
# How it was run: as §1
# [7] = molecular target: T3, Recombinant human Dok1 PTB domain (amino acids 140-268) (human, UniProt Q99704 140-268); assay: SPR
# T3 sequence (looked up): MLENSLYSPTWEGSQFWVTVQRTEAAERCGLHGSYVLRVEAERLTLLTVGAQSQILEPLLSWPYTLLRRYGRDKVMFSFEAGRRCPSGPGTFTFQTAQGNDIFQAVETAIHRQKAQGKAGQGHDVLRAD
# [8] = molecular target: T4, Recombinant human Dok2 PTB domain (amino acids 133-259) (human, UniProt O60496 133-259); assay: SPR
# T4 sequence (looked up): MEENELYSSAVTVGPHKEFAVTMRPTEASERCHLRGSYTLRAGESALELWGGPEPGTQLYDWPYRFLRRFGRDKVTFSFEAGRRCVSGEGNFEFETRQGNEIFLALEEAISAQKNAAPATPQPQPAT
molecule,measurement,setting,value
Recombinant human Dok1 PTB domain (amino acids 140-268) (from UniProt Q99704 140-268) (domain or fragment),Kd,[1],14 µM
same,Kd,[2],8.4 µM
same,Kd,[3],6.2 µM
same,Kd,[4],7.3 µM
CSCC[C@H](NC(=O)[C@H](CCC(=O)O)NC(=O)[C@H](CC(=O)O)NC(=O)CCCC[C@@H]1SC[C@@H]2NC(=O)N[C@@H]21)C(=O)N[C@@H](CCC(N)=O)C(=O)N1CCC[C@H]1C(=O)N[C@@H](Cc1ccc(OP(=O)(O)O)cc1)C(=O)N[C@@H](C)C(=O)N[C@@H](CO)C(=O)N[C@@H](Cc1ccc(O)cc1)C(=O)N[C@H](C(=O)N[C@@H](CCC(=O)O)C(=O)N[C@@H](CCCCN)C(=O)N[C@@H](CC(N)=O)C(=O)N[C@@H](CC(N)=O)C(=O)N1CCC[C@H]1C(=O)N[C@@H](CC(C)C)C(=O)N[C@@H](Cc1ccc(O)cc1)C(=O)N[C@@H](CC(=O)O)C(=O)N[C@H](C(=O)N[C@H](C(=O)N[C@@H](CC(N)=O)C(=O)O)[C@@H](C)O)[C@@H](C)O)[C@@H](C)O [CD200R pY1] (Biotin-DEMQP[pY]ASYTEKNNPLYDTTN-OH),Kd,[5],14 µM
"CSCC[C@H](NC(=O)[C@H](CCC(=O)O)NC(=O)[C@H](CC(=O)O)NC(=O)CCCC[C@@H]1SC[C@@H]2NC(=O)N[C@@H]21)C(=O)N[C@@H](CCC(N)=O)C(=O)N1CCC[C@H]1C(=O)N[C@@H](Cc1ccc(OP(=O)(O)O)cc1)C(=O)N[C@@H](C)C(=O)N[C@@H](CO)C(=O)N[C@@H](Cc1ccc(O)cc1)C(=O)N[C@H](C(=O)N[C@@H](CCC(=O)O)C(=O)N[C@@H](CCCCN)C(=O)N[C@@H](CC(N)=O)C(=O)N[C@@H](CC(N)=O)C(=O)N1CCC[C@H]1C(=O)N[C@@H](CC(C)C)C(=O)N[C@@H](Cc1ccc(OP(=O)(O)O)cc1)C(=O)N[C@@H](CC(=O)O)C(=O)N[C@H](C(=O)N[C@H](C(=O)N[C@@H](CC(N)=O)C(=O)O)[C@@H](C)O)[C@@H](C)O)[C@@H](C)O [CD200R pY1,3] (Biotin-DEMQP[pY]ASYTEKNNPL[pY]DTTN-OH)",Kd,[5],6.2 µM
same,Kd,[6],0.6 µM
CSCC[C@H](NC(=O)[C@H](CCC(=O)O)NC(=O)CCCC[C@@H]1SC[C@@H]2NC(=O)N[C@@H]21)C(=O)N[C@@H](Cc1ccccc1)C(=O)N[C@@H](CCC(=O)O)C(=O)N[C@@H](CC(N)=O)C(=O)N1CCC[C@H]1C(=O)N[C@@H](CC(C)C)C(=O)N[C@@H](Cc1ccc(OP(=O)(O)O)cc1)C(=O)NCC(=O)N[C@@H](CO)C(=O)N[C@@H](CC(C)C)C(=O)N[C@@H](CO)C(=O)N[C@@H](CO)C(=O)O [SHIP pY1022] (Biotin-EMFENPL[pY]GSLSS-OH),Kd,[5],13 µM
"CSCC[C@H](NC(=O)[C@H](CCC(=O)O)NC(=O)[C@H](CC(=O)O)NC(=O)CCCC[C@@H]1SC[C@@H]2NC(=O)N[C@@H]21)C(=O)N[C@@H](CCC(N)=O)C(=O)N1CCC[C@H]1C(=O)N[C@@H](Cc1ccc(OP(=O)(O)O)cc1)C(=O)N[C@@H](C)C(=O)N[C@@H](CO)C(=O)N[C@@H](Cc1ccc(OP(=O)(O)O)cc1)C(=O)N[C@H](C(=O)N[C@@H](CCC(=O)O)C(=O)N[C@@H](CCCCN)C(=O)N[C@@H](CC(N)=O)C(=O)N[C@@H](CC(N)=O)C(=O)N1CCC[C@H]1C(=O)N[C@@H](CC(C)C)C(=O)N[C@@H](Cc1ccc(O)cc1)C(=O)N[C@@H](CC(=O)O)C(=O)N[C@H](C(=O)N[C@H](C(=O)N[C@@H](CC(N)=O)C(=O)O)[C@@H](C)O)[C@@H](C)O)[C@@H](C)O [CD200R pY1,2] (Biotin-DEMQP[pY]AS[pY]TEKNNPLYDTTN-OH)",Kd,[5],8.4 µM
CSCC[C@H](NC(=O)[C@H](CCC(=O)O)NC(=O)[C@H](CC(=O)O)NC(=O)CCCC[C@@H]1SC[C@@H]2NC(=O)N[C@@H]21)C(=O)N[C@@H](CCC(N)=O)C(=O)N1CCC[C@H]1C(=O)N[C@@H](Cc1ccc(O)cc1)C(=O)N[C@@H](C)C(=O)N[C@@H](CO)C(=O)N[C@@H](Cc1ccc(O)cc1)C(=O)N[C@H](C(=O)N[C@@H](CCC(=O)O)C(=O)N[C@@H](CCCCN)C(=O)N[C@@H](CC(N)=O)C(=O)N[C@@H](CC(N)=O)C(=O)N1CCC[C@H]1C(=O)N[C@@H](CC(C)C)C(=O)N[C@@H](Cc1ccc(OP(=O)(O)O)cc1)C(=O)N[C@@H](CC(=O)O)C(=O)N[C@H](C(=O)N[C@H](C(=O)N[C@@H](CC(N)=O)C(=O)O)[C@@H](C)O)[C@@H](C)O)[C@@H](C)O [CD200R pY3] (Biotin-DEMQPYASYTEKNNPL[pY]DTTN-OH),Kd,[5],7.3 µM
same,Kd,[6],1.4 µM
Recombinant human Dok2 PTB domain (amino acids 133-259) (from UniProt O60496 133-259) (domain or fragment),Kd,[3],0.6 µM
same,Kd,[4],1.4 µM
CC[C@H](C)[C@H](NC(=O)[C@H](CCC(=O)O)NC(=O)[C@@H](NC(=O)CCCC[C@@H]1SC[C@@H]2NC(=O)N[C@@H]21)[C@@H](C)O)C(=O)N[C@H](C(=O)N[C@@H](CC(N)=O)C(=O)N1CCC[C@H]1C(=O)N[C@@H](CC(N)=O)C(=O)N[C@@H](Cc1ccc(OP(=O)(O)O)cc1)C(=O)N[C@@H](CCSC)C(=O)NCC(=O)N[C@H](C(=O)NCC(=O)N1CCC[C@H]1C(=O)O)C(C)C)[C@@H](C)CC [SHIP pY917] (Biotin-TEIINPN[pY]MGVGP-OH),Kd,[5],13 µM
Biotin-CMEENEL[pY]SSAV [Dok2 pY139 peptide],Kd,[7],3.3 µM
Biotin-TEIINPN[pY]MGVGP [SHIP pY917 peptide],Kd,[8],> 30 µM
Biotin-EMLENSL[pY]SPTW [Dok1 pY146 peptide],Kd,[7],6.9 µM
